According to article PMC8721254 (Journal of Advanced Research, 2021):

What was measured:
BSMCs [1] = assay: Intracellular H2S release; format: cell-based; conditions: WSP-1-preloaded BSMCs, 40 min
Procedure, shortened: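 Bronchial smooth muscle cells were grown at 37 °C in 5% CO2 with 1% pen/strep and seeded at 30 × 10^3 cells/well. Cells were loaded with the H2S-sensitive dye WSP-1, then exposed to test compound, vehicle, or diallyl disulfide as reference donor. Fluorescence was recorded spectrofluorometrically for 40 min and expressed as fluorescence index, mean ± SEM.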

[2] = Chemical stability in simulated gastric fluid; format: physicochemical; conditions: simulated gastric fluid (SGF) without pepsin, pH 1.2
Procedure, shortened: (§1)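 Test compound was taken from a 10 mM DMSO stock and diluted into PBS pH 7.4 or pepsin-free SGF pH 1.2 (0.5% DMSO final), in triplicate. Samples were incubated at 37 ± 0.5 °C for 24 h with sampling at intervals. Parent compound, glucocorticoid, H2S-donor moiety and succinate metabolite were quantified by C18 RP-HPLC (CH3CN/water 0.1% TFA gradient; UV 234/250/300 nm) against calibration standards. Results are % remaining, mean ± SD, n = 3.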

[3] = Chemical stability in saline phosphate buffer; format: physicochemical; conditions: phosphate buffered saline (PBS), pH 7.4
Procedure, shortened: as §1

[4] = Enzymatic stability in human serum; format: in vitro ADME
Procedure, shortened: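 Sterile-filtered human serum was spiked with test compound from a 10 mM DMSO stock (1% DMSO), in triplicate, at 37 °C. Aliquots taken at intervals up to 24 h were deproteinized with an equal volume of CH3CN containing 0.1% TFA. Samples were vortexed, sonicated 3 min, centrifuged 5 min at 2500 g, filtered, and analysed by C18 RP-HPLC against calibration standards. Half-life is reported as mean ± SD, n = 3.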

[5] = tested on: OVA-induced allergic lung inflammation; assay: OVA-induced allergic lung inflammation and remodeling; format: in vivo, Balb/c mice; conditions: mice, oral, equimolar doses equivalent to 5.5 mg/kg prednisone (compound 7 9.1 mg/kg); for number of peribronchiolar eosinophils / number of peribronchiolar mast cells: vs allergic mice; for peribronchiolar collagen density / peribronchiolar smooth muscle (α-actin): vs vehicle-treated allergic mice
Procedure, shortened: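 Male Balb/c mice, 4–5 weeks old (n = 5/group), sensitized with subcutaneous OVA on alum on days 1 and 11 plus intranasal OVA on day 11. Intranasal OVA challenges followed on two consecutive days weekly for six weeks; controls got saline. Oral dosing in 0.5% carboxymethyl cellulose (1 mL/kg) was given 30 min before each challenge, then daily for 4 weeks until euthanasia. Formalin-fixed lungs were scored for α-actin (immunohistochemistry) and collagen (Masson's trichrome); one-way ANOVA with Tukey test.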

RBL-2H3 cells = assay: β-hexosaminidase; format: cell-based, rat; conditions: DNP-HSA-induced degranulation of RBL-2H3
Procedure, shortened: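 Rat basophilic leukaemia RBL-2H3 cells were seeded at 72 × 10^3 cells/well and sensitized overnight with anti-DNP-HSA IgE, then moved to DMEM containing 1 mg/mL BSA. Test compound, vehicle (0.1% DMSO) or cromolyn was preincubated 5 min at 37 °C, and degranulation was triggered with DNP (10 ng/mL). After 1 h, supernatant β-hexosaminidase was read at 405 nm with p-nitrophenyl-N-acetyl-β-D-glucosaminide substrate. Values are relative to DNP-HSA as 100%, analysed by one-way ANOVA/Bonferroni.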

BSMCs [6] = assay: Membrane hyperpolarizing effects on BSMCs; format: cell-based; conditions: reference NS1619 10 µM

Question: For `C[C@@H]1C[C@H]2[C@@H]3CCC4=CC(=O)C=C[C@]4(C)[C@@]3(F)[C@@H](O)C[C@]2(C)[C@@]1(O)C(=O)COC(=O)CCC(=O)Oc1ccc(-c2cc(=S)ss2)cc1` [Compound 6, 2-((8S,9R,10S,11S,13S,14S,16R,17R)-9-fluoro-11,17-dihydroxy-10,13,16-trimethyl-3-oxo-6,7,8,9,10,11,12,13,14,15,16,17-dodecahydro-3H-cyclopenta[a]phenanthren-17-yl)-2-oxoethyl (4-(3-thioxo-3H-1,2-dithiol-5-yl)phenyl) succinate], which “Intracellular H2S release, fluorescence index (FI)” value (BSMCs [1]; 100 and 300 µM) is on record?
Answer: did not cause any significant increase in fluorescence

Question: What about the remaining at 24 h, 50 µM [2] of the same molecule?
Answer: 99 ± 1%

Question: What about the remaining at 24 h, 50 µM [3] of the same molecule?
Answer: 99 ± 2%

Question: And the half-life at 100 µM [4]?
Answer: 10 ± 1 min

Question: With `C[C@]12C=CC(=O)C=C1CC[C@@H]1[C@@H]2C(=O)C[C@@]2(C)[C@H]1CC[C@]2(O)C(=O)COC(=O)CCC(=O)Oc1ccc(C(N)=S)cc1` [Compound 7, 4-carbamothioylphenyl (2-((8S,9S,10R,13S,14S,17R)-17-hydroxy-10,13-dimethyl-3,11-dioxo-6,7,8,9,10,11,12,13,14,15,16,17-dodecahydro-3H-cyclopenta[a]phenanthren-17-yl)-2-oxoethyl) succinate] as the molecule, how does the “number of peribronchiolar eosinophils” value [5] read?
Answer: significantly reduced

Question: What about the “number of peribronchiolar mast cells” value [5] of the same molecule?
Answer: significantly reduced

Question: What about the peribronchiolar collagen density [5] of the same molecule?
Answer: significantly more efficient than the parent prednisone

Question: And the “peribronchiolar smooth muscle (α-actin)” value [5]?
Answer: significantly more efficient than the parent prednisone

Question: And the “Intracellular H2S release, fluorescence index (FI)” value (BSMCs [1]; 100 and 300 µM)?
Answer: significant increase in the intracellular level of H2S

Question: And the remaining at 24 h, 50 µM [2]?
Answer: 99 ± 1%

Question: And the “inhibition of mast cell degranulation (β-hexosaminidase release)” value (RBL-2H3 cells; 100 and 300 µM)?
Answer: significant inhibitory effect on mast cell degranulation

Question: And the “hyperpolarizing effect compared to NS1619 10 µM” value (BSMCs [6]; 100 µM)?
Answer: about 240%

Question: What about the “hyperpolarizing effect compared to NS1619 10 µM” value (BSMCs [6]; 300 µM) of the same molecule?
Answer: about 309%

Question: And the remaining at 24 h, 50 µM [3]?
Answer: 97 ± 1%

Question: And the half-life at 100 µM [4]?
Answer: 15 ± 2 min

Question: Which “Intracellular H2S release, fluorescence index (FI)” value (BSMCs [1]; 100 µM, vs vehicle) does the source give for `NC(=S)c1ccc(O)cc1` [TBZ, 4-hydroxy-thiobenzamide, reference compound] here?
Answer: slight increase of FI

Question: What about the “Intracellular H2S release, fluorescence index (FI)” value (BSMCs [1]; 300 µM) of the same molecule?
Answer: massive increase in FI

Question: What about the “inhibition of mast cell degranulation (β-hexosaminidase release)” value (RBL-2H3 cells; 300 µM) of the same molecule?
Answer: significant inhibition of RBL-2H3 degranulation

Question: And the “hyperpolarizing effect compared to NS1619 10 µM” value (BSMCs [6]; 100 µM)?
Answer: 38%

Question: What about the “hyperpolarizing effect compared to NS1619 10 µM” value (BSMCs [6]; 300 µM) of the same molecule?
Answer: 43%

Question: What does the source list for `C[C@]12C=CC(=O)C=C1CC[C@@H]1[C@@H]2C(=O)C[C@@]2(C)[C@H]1CC[C@]2(O)C(=O)CO` [Compound 2, prednisone, reference compound]?
Answer: number of peribronchiolar eosinophils [5]: significantly reduced; number of peribronchiolar mast cells [5]: significantly reduced; peribronchiolar collagen density [5]: efficient in reducing; peribronchiolar smooth muscle (α-actin) [5]: efficient in reducing; inhibition of mast cell degranulation (β-hexosaminidase release) (RBL-2H3 cells; 100 and 300 µM): totally inactive

Question: For `C[C@]12C=CC(=O)C=C1CC[C@@H]1[C@@H]2C(=O)C[C@@]2(C)[C@H]1CC[C@]2(O)C(=O)COC(=O)CCC(=O)Oc1ccc(-c2cc(=S)ss2)cc1` [Compound 8, 2-((8S,9S,10R,13S,14S,17R)-17-hydroxy-10,13-dimethyl-3,11-dioxo-6,7,8,9,10,11,12,13,14,15,16,17-dodecahydro-3H-cyclopenta[a]phenanthren-17-yl)-2-oxoethyl (4-(3-thioxo-3H-1,2-dithiol-5-yl)phenyl) succinate], which “Intracellular H2S release, fluorescence index (FI)” value (BSMCs [1]; 100 and 300 µM) is on record?
Answer: did not cause any significant increase in fluorescence

Question: And the remaining at 24 h, 50 µM [2]?
Answer: 99 ± 1%

Question: What about the remaining at 24 h, 50 µM [3] of the same molecule?
Answer: 99 ± 2%

Question: And the half-life at 100 µM [4]?
Answer: 9 ± 2 min

Question: With `C=CCSSCC=C` [DADS, diallyl disulfide, reference compound] as the molecule, how does the “Intracellular H2S release, fluorescence index (FI)” value (BSMCs [1]; 100 µM, vs vehicle) read?
Answer: significant FI increase
